Consider three compounds from ChEMBL document CHEMBL3259629, “Discovery and optimization of piperidyl-1,2,3-triazole ureas as potent, selective, and in vivo-active inhibitors of α/β-hydrolase domain containing 6 (ABHD6)” (J Med Chem, 2013).

Usually inhibition stands for the percentage by which the read-out fell short of the control. What is called inhibition in vivo is the change of the read-out against control, counted positive when it falls. Low readings indicate a response near the control, high ones a response far below the control. One may read the IC50 as the concentration needed to halve the response being measured.

Molecules are shown by their SMILES. Active and inactive are the calls of the source. The rule behind the calls is not given here. Some results are limits rather than exact numbers.

The subject of assay [1] is Mus musculus. In words: In vivo inhibition of ABHD6 in C57Bl/6 mouse liver at 1 mg/kg, ip after 4 hrs by HT-10-labelled gel-based competitive ABPP assay. The format is functional, organism-based. More on the design: dose 1 mg/kg. The gist of the method:
(§1)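 C57Bl/6 mice dosed i.p. at 0.1, 0.5 or 1 mg kg⁻¹ in 18:1:1 saline/ethanol/PEG40 (ethoxylated castor oil), 10 μL g⁻¹. Killed after 4 hr under isoflurane by cervical dislocation. Brain and liver membrane fractions (100,000 × g) labelled with FP-rhodamine or HT-01 (1 μM, 30 min, 37 °C), then SDS-PAGE and in-gel fluorescence scanning. Liver ABHD6 read from HT-01 gels.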

Assay [2] has as its target Acyl-protein thioesterase 2 (Mus musculus) (UniProt Q9WTL7). As to the kind of experiment: Inhibition of FP-rhodamine-labelled recombinant mouse LYPLA2 at 10 uM preincubated for 30 mins followed by FP-rhodamine labelling measured after 30 mins by gel-based competitive ABPP assay.
Assay [3] concerns the target T1, Neutral cholesterol ester hydrolase 1 (Mus musculus) (UniProt Q8BLF1).
T1 sequence (whole entry): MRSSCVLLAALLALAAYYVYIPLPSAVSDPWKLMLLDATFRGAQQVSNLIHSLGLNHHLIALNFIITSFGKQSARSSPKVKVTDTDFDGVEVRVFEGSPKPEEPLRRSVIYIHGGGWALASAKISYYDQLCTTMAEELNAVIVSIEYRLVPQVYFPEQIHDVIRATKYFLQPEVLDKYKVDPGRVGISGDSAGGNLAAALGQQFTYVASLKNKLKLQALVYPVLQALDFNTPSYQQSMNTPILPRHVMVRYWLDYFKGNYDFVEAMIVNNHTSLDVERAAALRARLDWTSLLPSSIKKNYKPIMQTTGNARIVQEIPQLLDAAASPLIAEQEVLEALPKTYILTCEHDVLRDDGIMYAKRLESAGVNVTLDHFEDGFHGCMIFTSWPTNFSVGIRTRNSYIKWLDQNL
The settings on record: Neuro2a, 3 nM.

Assay [4] deals with Mus musculus. As to the kind of experiment: In vivo inhibition of ABHD6 in C57Bl/6 mouse brain at 1 mg/kg, ip after 4 hrs by HT-10-labelled gel-based competitive ABPP assay. The format is functional, organism-based. Further details: dose 1 mg/kg. The gist of the method: as §1
Assay [5] deals with Acyl-protein thioesterase 1 (Mus musculus) (UniProt P97823). In words: Inhibition of FP-rhodamine-labelled recombinant mouse LYPLA1 at 10 uM preincubated for 30 mins followed by FP-rhodamine labelling measured after 30 mins by gel-based competitive ABPP assay.
The subject of assay [6] is Mus musculus. As to the kind of experiment: In vivo inhibition of ABHD6 in C57Bl/6 mouse liver at 0.1 mg/kg, ip after 4 hrs by HT-10-labelled gel-based competitive ABPP assay. In kind it is functional. The settings on record: C57Bl/6, Liver, route intraperitoneal. The gist of the method: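 C57Bl/6 mice dosed i.p. (18:1:1 v/v/v saline/ethanol/PEG40, 10 μL g⁻¹) across 0.1–1 mg kg⁻¹; after 4 hr, anesthetized with isoflurane, euthanized, liver membrane fraction isolated (Dounce homogenization in PBS pH 7.5, 1,400 × g then 100,000 × g spin). Proteome labeled with HT-01 (1 μM, 30 min, 37 °C), SDS-PAGE, in-gel fluorescence; ABHD6 activity versus vehicle.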

The target of assay [7] is T2, Monoacylglycerol lipase ABHD6 (Mus musculus, UniProt Q8R2Y0).
T2 sequence (Q8R2Y0 whole entry): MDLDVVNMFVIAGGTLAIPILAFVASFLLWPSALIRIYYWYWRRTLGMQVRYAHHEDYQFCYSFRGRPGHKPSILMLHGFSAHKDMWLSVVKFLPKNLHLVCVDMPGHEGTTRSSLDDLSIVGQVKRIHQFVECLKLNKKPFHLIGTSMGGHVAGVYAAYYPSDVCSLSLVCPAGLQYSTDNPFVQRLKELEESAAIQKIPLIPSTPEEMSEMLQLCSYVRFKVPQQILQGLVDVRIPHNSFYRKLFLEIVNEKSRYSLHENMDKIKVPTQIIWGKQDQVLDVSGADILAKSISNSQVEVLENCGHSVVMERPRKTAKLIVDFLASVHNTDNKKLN
In words: Inhibition of recombinant mouse ABHD6 expressed in HEK293T using 2-arachidonoylglycerol preincubated for 30 mins followed by substrate addition measured after 30 mins by LC-MS analysis.

The subject of assay [8] is Mus musculus. As to the kind of experiment: In vivo inhibition of carboxylesterase-1 in C57Bl/6 mouse liver at 0.1 to 1 mg/kg, ip after 4 hrs by FP-rhodamine-labelled gel-based competitive ABPP assay. The format is functional, organism-based. The gist of the method: as §1
Assay [9] addresses T3, Fatty-acid amide hydrolase 1 (Mus musculus) (UniProt O08914).
T3 sequence (whole entry): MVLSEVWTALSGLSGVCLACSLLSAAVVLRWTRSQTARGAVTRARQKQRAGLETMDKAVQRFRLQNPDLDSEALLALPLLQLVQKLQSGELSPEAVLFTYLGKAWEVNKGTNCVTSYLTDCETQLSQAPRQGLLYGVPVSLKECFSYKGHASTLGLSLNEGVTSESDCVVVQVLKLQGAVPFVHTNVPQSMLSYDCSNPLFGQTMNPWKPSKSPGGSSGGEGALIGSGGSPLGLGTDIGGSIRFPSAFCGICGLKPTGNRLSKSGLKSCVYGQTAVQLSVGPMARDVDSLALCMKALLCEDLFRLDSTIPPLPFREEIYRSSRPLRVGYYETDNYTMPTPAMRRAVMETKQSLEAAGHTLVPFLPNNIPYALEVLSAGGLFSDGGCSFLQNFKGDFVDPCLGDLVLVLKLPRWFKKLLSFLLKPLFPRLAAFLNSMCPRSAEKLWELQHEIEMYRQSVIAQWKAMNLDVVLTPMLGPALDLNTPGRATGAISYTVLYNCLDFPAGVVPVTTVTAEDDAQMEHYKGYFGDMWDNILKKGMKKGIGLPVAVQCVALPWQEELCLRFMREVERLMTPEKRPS
As to the kind of experiment: Inhibition of mouse brain FAAH at 10 uM after 30 mins by FP-rhodamine ABPP-based SDS-PAGE analysis relative to control.

Assay [10] concerns Mus musculus. As to the kind of experiment: In vivo inhibition of FAAH in C57Bl/6 mouse brain at =>10 mg/kg, po after 4 hrs by FP-rhodamine/HT-10-labelled gel-based competitive assay.
The test system of assay [11] is Mus musculus. As to the kind of experiment: In vivo inhibition of carboxylesterase-1 in C57Bl/6 mouse brain at 0.1 to 1 mg/kg, ip after 4 hrs by FP-rhodamine-labelled gel-based competitive ABPP assay. In kind it is functional, organism-based. In a few lines: as §1
Assay [12] concerns the target T2, Monoacylglycerol lipase ABHD6. As to the kind of experiment: Inhibition of ABHD6 in FP-rhodamine-labelled mouse brain membrane preincubated for 30 mins followed by FP-rhodamine labelling measured after 30 mins by gel-based competitive ABPP assay.
Assay [13] concerns Mus musculus. In words: In vivo inhibition of ABHD6 in C57Bl/6 mouse brain at 20 mg/kg, ip after 4 hrs by FP-rhodamine/HT-10-labelled gel-based competitive assay. The settings on record: C57Bl/6, Brain.
Assay [14] relates to Mus musculus. As to the kind of experiment: In vivo inhibition of PLA2G7 in C57Bl/6 mouse liver and bain at 0.1 to 1 mg/kg, ip after 4 hrs by FP-rhodamine-labelled gel-based competitive ABPP assay. The format is functional, organism-based. In a few lines:
as §1

Assay [15] concerns Mus musculus. As to the kind of experiment: In vivo inhibition of DAGLbeta in C57Bl/6 mouse liver and bain at 0.1 to 1 mg/kg, ip after 4 hrs by FP-rhodamine-labelled gel-based competitive ABPP assay. In kind it is functional, organism-based. In a few lines:
as §1

Chain of Acyl-protein thioesterase 1 (Mus musculus) (P97823 whole entry): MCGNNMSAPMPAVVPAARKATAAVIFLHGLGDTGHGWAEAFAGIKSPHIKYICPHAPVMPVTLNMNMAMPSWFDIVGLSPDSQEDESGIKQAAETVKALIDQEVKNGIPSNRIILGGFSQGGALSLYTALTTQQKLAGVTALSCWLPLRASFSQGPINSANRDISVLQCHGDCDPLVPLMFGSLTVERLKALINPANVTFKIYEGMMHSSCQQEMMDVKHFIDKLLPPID
Chain of Acyl-protein thioesterase 2 (Mus musculus) (Q9WTL7 whole entry): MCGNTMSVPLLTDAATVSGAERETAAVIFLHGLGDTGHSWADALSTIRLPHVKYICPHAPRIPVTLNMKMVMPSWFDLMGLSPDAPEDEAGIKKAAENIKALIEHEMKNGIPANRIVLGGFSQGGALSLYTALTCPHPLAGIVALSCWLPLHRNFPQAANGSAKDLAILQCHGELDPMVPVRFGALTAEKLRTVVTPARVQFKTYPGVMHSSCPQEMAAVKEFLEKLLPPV

In the case of `O=C(N1CCCCC1c1ccccc1)n1cc(-c2ccc(-c3cccc(CO)c3)cc2)nn1` (racemic), the inhibition result (with Mus musculus [1]; in [2]; in the assay with Mus musculus [4]; in assay [5]; in the assay on Mus musculus [8]; in assay [9]) was “Active” in each case. In addition, the inhibition entry in the assay with Mus musculus [10] and in the assay on Mus musculus [11] was “Active” throughout. Further, the inhibition in assay [3] is below 50%. At 0.1 mg/kg the inhibition in vivo in the assay with Mus musculus [6] was 80%. Moreover, in [7] (hek-293t), the half-maximal inhibitory concentration (IC50) came to 15.1 nM.
Consider `O=C(c1cccc(-c2ccc(-c3cn(C(=O)N4CCCCC4c4ccccc4)nn3)cc2)c1)N1CCCCC1` (racemic), for which the inhibition result in [2] and in assay [5] was “Active” each time. In assay [3], this compound had an inhibition below 50%. The figures for the IC50 in assay [7] and in assay [12] were 13.6 nM and 1.3 nM, respectively. In the assay on Mus musculus [13], this compound displayed an inhibition in vivo at 20 mg/kg above 70%.
On to `O=C(O)c1cccc(-c2ccc(-c3cn(C(=O)N4CCCCC4Cc4ccccc4)nn3)cc2)c1` (racemic), for which the inhibition result (in the assay with Mus musculus [1]; in [9]; in the assay on Mus musculus [10]) was “Active” in each case. The inhibition in assay [3] was below 50%. Besides, the inhibition in vivo at 0.1 mg/kg with Mus musculus [6] was 80%. Besides, the inhibition result in the assay with Mus musculus [8], in the assay on Mus musculus [14], with Mus musculus [15] and in the assay on Mus musculus [11] was “inactive” each time.
